Test results as given in article PMC4769423 (BMJ Open Respiratory Research, 2016).

System: OVA-sensitised Brown Norway rat
Assay: OVA-sensitised and challenged Brown Norway rat allergy model
Format: in vivo
Details: 1 mg/kg intratracheal, 24 h before and 24 h after OVA challenge
Summary of the method: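 In OVA-sensitised Brown Norway rats, the test compound was given intratracheally 24 h before and 24 h after OVA challenge (5 sensitised-only, 9 dosed per point; or groups of eight). Alternatively, from 14 days post-sensitisation, rats received 1 mg/kg weekly for eight doses (10 per point), then aerosolised OVA 26 days later. BAL eosinophils and IL-13 were measured 48 h post-challenge. Results were given as mean±SEM; Mann-Whitney U test versus vehicle-dosed OVA controls.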

CCCC1O[C@@H]2C[C@H]3[C@@H]4CCC5=CC(=O)C=C[C@]5(C)[C@H]4[C@@H](O)C[C@]3(C)[C@]2(C(=O)CO)O1 (stereo partly shown) [budesonide]
efficacy of acute dosing (BAL eosinophils, IL-13): demonstrated efficacy
